Measured values published in ChEMBL document CHEMBL1125570 (J Med Chem, 1992).

Key:
[1] = target: T1, 5-hydroxytryptamine receptor 2C (Rattus norvegicus, UniProt P08909); assay: Binding affinity against 5-hydroxytryptamine 1C receptor in rat using [3H]mesulergine as radioligand
T1 sequence (P08909 whole entry): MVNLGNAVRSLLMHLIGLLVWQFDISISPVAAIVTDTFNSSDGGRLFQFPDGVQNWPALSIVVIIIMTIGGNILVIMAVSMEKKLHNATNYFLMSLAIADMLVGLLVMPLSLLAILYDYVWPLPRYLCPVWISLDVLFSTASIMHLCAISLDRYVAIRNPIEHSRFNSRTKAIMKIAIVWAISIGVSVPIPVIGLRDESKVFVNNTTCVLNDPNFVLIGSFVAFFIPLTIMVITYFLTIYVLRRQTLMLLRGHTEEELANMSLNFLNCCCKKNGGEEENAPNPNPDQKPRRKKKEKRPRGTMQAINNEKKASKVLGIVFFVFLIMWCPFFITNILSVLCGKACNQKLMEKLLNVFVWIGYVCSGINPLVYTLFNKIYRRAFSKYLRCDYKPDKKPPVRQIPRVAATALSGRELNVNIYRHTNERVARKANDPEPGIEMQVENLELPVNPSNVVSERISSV
Outline: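 Rat frontal cortex homogenate (male Sprague-Dawley, 200–250 g), washed in 50 mM Tris·HCl, 0.5 mM EDTA, 10 mM MgCl2, pH 7.4, with 0.1% ascorbate and 10⁻⁵ M pargyline. 10 mg wet tissue, 1 nM [3H]mesulergine, 100 nM spiperone to block 5-HT2 sites, nonspecific binding with 1.0 μM mianserin. Incubated 15 min at 37 °C, triplicates, filtration. Ki from IC50 via Cheng–Prusoff.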

[2] = target: Serotonin 2 (5-HT2) receptor (Rattus norvegicus, UniProt P14842); assay: Binding affinity against 5-hydroxytryptamine 2 receptor in rat using [3H]ketanserin as radioligand
Outline: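 Male Sprague-Dawley rat (200–250 g) frontal cortex membranes in 50 mM Tris·HCl/0.5 mM EDTA/10 mM MgCl2, pH 7.4, plus 0.1% ascorbate and 10⁻⁵ M pargyline. Nonspecific binding defined by 1.0 μM cinanserin. Run in triplicate, 15 min at 37 °C, then filtration. Ki = IC50/(1 + D*/KD*).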

[3] = target: T1, 5-hydroxytryptamine receptor 2C; assay: Binding affinity against 5-hydroxytryptamine 1C receptor
[4] = target: T2, Serotonin 2 (5-HT2) receptor (Rattus norvegicus, UniProt P30994+P08909+P14842); assay: Binding affinity against 5-Hydroxy tryptamine 2 (5-hydroxytryptamine 2)receptor; format: protein assay
[5] = target: T3, Serotonin 2 (5-HT2) receptor (Rattus norvegicus) (UniProt P30994+P08909+P14842); assay: Selectivity for 5-HT1C and 5-HT2 receptors, ratio of Ki; format: protein assay
Outline: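 Both come from rat frontal cortex competition assays run in triplicate for 15 min at 37 °C. The 5-HT1C assay used 1 nM [3H]mesulergine with 100 nM spiperone present. Ki values were derived from IC50 by Cheng–Prusoff.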

[6] = target: T3, Serotonin 2 (5-HT2) receptor (Rattus norvegicus); assay: Selectivity ratio for 5-HT1C compared to 5-HT2 receptors.; format: protein assay
Outline: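 Ratio of 5-HT1C Ki over 5-HT2 Ki. Both come from rat frontal cortex competition assays run in triplicate for 15 min at 37 °C. The 5-HT1C assay used 1 nM [3H]mesulergine with 100 nM spiperone present. […] Ki values were derived from IC50 by Cheng–Prusoff.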

[7] = target: T2, Serotonin 2 (5-HT2) receptor; assay: Inhibitory activity against 5-hydroxytryptamine 2 receptor; format: protein assay
Outline: (§1)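 Male Sprague-Dawley rat (200–250 g) frontal cortex membranes in 50 mM Tris·HCl/0.5 mM EDTA/10 mM MgCl2, pH 7.4, plus 0.1% ascorbate and 10⁻⁵ M pargyline. […] Nonspecific binding defined by 1.0 μM cinanserin. Run in triplicate, 15 min at 37 °C, then filtration. Ki = IC50/(1 + D*/KD*).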

[8] = target: T2, Serotonin 2 (5-HT2) receptor; assay: Inhibitory constant against 5-hydroxytryptamine 2 receptor; format: protein assay; outline: as §1

T3 sequence (P14842 whole entry, looked up, one chain of several): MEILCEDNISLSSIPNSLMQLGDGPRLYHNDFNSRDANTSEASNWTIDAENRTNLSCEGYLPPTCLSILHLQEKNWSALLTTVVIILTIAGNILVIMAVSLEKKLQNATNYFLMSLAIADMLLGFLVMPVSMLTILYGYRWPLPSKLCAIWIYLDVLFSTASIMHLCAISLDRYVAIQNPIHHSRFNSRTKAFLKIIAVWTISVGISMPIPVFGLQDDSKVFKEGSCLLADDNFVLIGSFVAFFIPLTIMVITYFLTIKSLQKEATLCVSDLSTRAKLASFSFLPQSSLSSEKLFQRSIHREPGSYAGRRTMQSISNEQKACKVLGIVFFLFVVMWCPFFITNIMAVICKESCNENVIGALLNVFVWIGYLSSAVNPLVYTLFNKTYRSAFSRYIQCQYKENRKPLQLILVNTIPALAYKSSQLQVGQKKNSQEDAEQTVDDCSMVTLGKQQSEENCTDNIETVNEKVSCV
T3 sequence (P30994 whole entry, looked up, one chain of several): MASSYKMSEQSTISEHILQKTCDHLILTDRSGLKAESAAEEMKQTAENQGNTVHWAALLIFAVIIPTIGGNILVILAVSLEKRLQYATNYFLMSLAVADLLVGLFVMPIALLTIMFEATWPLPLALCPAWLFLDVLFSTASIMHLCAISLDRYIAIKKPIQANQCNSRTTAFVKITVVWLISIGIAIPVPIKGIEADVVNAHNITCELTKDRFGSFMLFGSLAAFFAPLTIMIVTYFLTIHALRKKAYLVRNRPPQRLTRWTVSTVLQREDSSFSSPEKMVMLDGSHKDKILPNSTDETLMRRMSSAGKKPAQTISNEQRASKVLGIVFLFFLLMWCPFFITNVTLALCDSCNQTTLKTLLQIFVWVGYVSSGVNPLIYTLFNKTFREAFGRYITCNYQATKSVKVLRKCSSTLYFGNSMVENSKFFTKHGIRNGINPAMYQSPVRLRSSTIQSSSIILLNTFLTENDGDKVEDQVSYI

Row | Structure (SMILES) | Ki [1] [nM] | Ki [2] [nM] | Ratio [6] | other results
1 | CN1CCN(C(=O)c2ccc(F)cc2)CC1 | > 10000 | > 10000 |  | 
2 | CN1CCN(C(=O)c2ccccc2)CC1 | > 10000 | > 10000 |  | 
3 | CN1CCC(Cc2ccccc2)CC1.Cl |  |  |  | Ki [3]: > 10000 nM; Ki [4]: 3870 nM; Ki ratio [5]: > 2
4 | CN(C)CCn1c(=O)[nH]c2ccccc2c1=O | > 10000 | > 10000 |  | 
5 | O=C(O)/C=C\C(=O)O.O=c1[nH]c2ccccc2c(=O)n1CCNCCCCc1ccccc1 | > 10000 | 180 | > 50 | 
6 | O=C(O)C(=O)O.O=C(c1ccc(F)cc1)C1CCN(Cc2ccccc2)CC1 | 3000 | 25 | 120 | 
7 | CCN1CCC(C(=O)c2ccc(F)cc2)CC1 | 3160 | 260 | 12 | 
8 | O=C(c1ccc(F)cc1)C1CCN(CCn2c(=O)[nH]c3ccccc3c2=O)CC1 [KETANSERIN] | 50 |  |  | 
9 | CN1CCN(C2CC(c3ccc(F)cc3)c3ccccc32)CC1 (single isomer, unassigned; (+)) |  |  |  | IC50 [7]: 4.9 nM
10 | OC(c1ccccc1)C1CCN(CCc2ccccc2)CC1 (configuration not stated) [GLEMANSERIN] |  |  |  | Ki [8]: 12.5 nM
11 | c1ccc(CN2CCNCC2)cc1 | > 10000 | > 10000 |  | 
12 | O=C(O)/C=C\C(=O)O.O=c1[nH]c2ccccc2c(=O)n1CCN1CCC(Cc2ccccc2)CC1 | 970 | 32 | 30 | 
13 | O=C(O)C(=O)O.O=c1[nH]c2ccccc2c(=O)n1CCN1CCC(Cc2ccc(F)cc2)CC1 | 200 | 12 | 17 | 
14 | O=C(NCCN1CCC(C(=O)c2ccc(F)cc2)CC1)Nc1ccccc1.O=C(O)C(=O)O | 200 | 4.3 | 50 | 
15 | CN1CCC(C(=O)c2ccc(F)cc2)CC1 | 1510 | 125 | 12 | 
16 | O=C(c1ccccc1)N1CCNCC1 | > 10000 | > 10000 |  | 
17 | O=C(O)C(=O)O.O=c1[nH]c2ccccc2c(=O)n1CCN1CCC(C(O)c2ccccc2)CC1 (configuration not stated) | > 10000 | 655 | > 15 | 
18 | CN(CCCc1ccccc1)CCn1c(=O)[nH]c2ccccc2c1=O.O=C(O)C(=O)O | 1390 | 640 | 2 | 

Row | Structure (SMILES) | Ki [1] [nM] | Ki [2] [nM] | Ratio [6] | other results
19 | O=C(O)C(=O)O.O=C(c1ccc(F)cc1)C1CCN(CCCc2ccccc2)CC1 | 940 | 16 | 60 | 
20 | O=C(O)C(=O)O.O=C(c1ccc(F)cc1)C1CCN(CCc2ccccc2)CC1 | 145 | 8.5 | 15 | 
21 | Cl.NCCn1c(=O)[nH]c2ccccc2c1=O | > 10000 | > 10000 |  | 
22 | CCN1CCC(C(O)c2ccc(F)cc2)CC1.O=C(O)/C=C\C(=O)O (configuration not stated) | > 10000 | > 10000 |  | 
23 | O=C(O)/C=C\C(=O)O.O=c1[nH]c2ccccc2c(=O)n1CCNCCCc1ccccc1 | > 10000 | 660 | > 10 | 
24 | O=C(O)/C=C\C(=O)O.O=C(c1ccccc1)C1CCN(CCn2c(=O)[nH]c3ccccc3c2=O)CC1 | 760 | 6.5 | 115 | 
25 | OC(c1ccccc1)C1CCN(CCc2ccc(F)cc2)CC1 (configuration not stated) |  |  |  | IC50 [7]: 0.9 nM
26 | Cl.O=C(CCCN1CCC(C(=O)c2ccc(F)cc2)CC1)c1ccccc1 | 350 | 6.5 | 50 | 
27 | O=C(c1ccc(F)cc1)C1CCNCC1 | 1100 | 430 | 2 | 
28 | O=C(O)C(=O)O.O=C(c1ccc(F)cc1)C1CCN(CCCCCc2ccccc2)CC1 | 420 | 10 | 40 | 
29 | CN1CCN(CCn2c(=O)[nH]c3ccccc3c2=O)CC1.Cl.Cl | > 10000 | > 10000 |  | 
30 | O=C(NCCN1CCC(C(=O)c2ccc(F)cc2)CC1)c1ccccc1.O=C(O)C(=O)O | 1610 | 16 | 100 | 
31 | O=C(c1ccccc1)C1CCNCC1 | > 10000 | 3320 | > 3 | 
32 | O=C(O)C(=O)O.O=C(c1ccc(F)cc1)C1CCN(CCCCc2ccccc2)CC1 | 620 | 5.3 | 120 | 
33 | Cl.O=c1[nH]c2ccccc2c(=O)n1CCN1CCCCC1 | > 10000 | > 10000 |  | 
34 | c1ccc(CC2CCNCC2)cc1 |  |  |  | Ki [3]: > 10000 nM; Ki [4]: > 10000 nM
35 | CN1CCN(Cc2ccc(F)cc2)CC1.Cl.Cl | > 10000 | > 10000 |  | 
36 | O=C1NCCN1CCN1CCN(C2CC(c3ccc(F)cc3)c3ccccc32)CC1 (configuration not stated) |  |  |  | IC50 [7]: 3.4 nM
